Reference: ChEMBL document CHEMBL1154690, “Identification of novel, selective, and stable inhibitors of class II histone deacetylases. Validation studies of the inhibition of the enzymatic activity of HDAC4 by small molecules as a novel approach for cancer therapy” (J Med Chem, 2009)
pEC50, pIC50: −log10 of the molar value.

Experiments:
[1] = target: T1, Histone deacetylase 1 (Homo sapiens, UniProt Q13547); assay: Inhibition of HDAC1
[2] = Inhibition of wild type HDAC4 (653-1084) from Escherichia coli
Method in brief: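 Wild-type HDAC4 expressed in bacteria was assayed with an unnatural trifluoroacetyl-lysine substrate to boost its enzymatic efficiency.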

[3] = Inhibition of constitutively active mutant HDAC4 (653-1084) from Escherichia coli
Method in brief: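 Bacterially expressed HDAC4 carrying an H-to-Y active-site mutation, giving a constitutively active mutant enzyme, was used in the enzymatic inhibition assay.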

[4] = target: T2, Protein deacetylase HDAC6 (Homo sapiens, UniProt Q9UBN7); assay: Inhibition of HDAC6
T2 sequence (Q9UBN7 whole entry): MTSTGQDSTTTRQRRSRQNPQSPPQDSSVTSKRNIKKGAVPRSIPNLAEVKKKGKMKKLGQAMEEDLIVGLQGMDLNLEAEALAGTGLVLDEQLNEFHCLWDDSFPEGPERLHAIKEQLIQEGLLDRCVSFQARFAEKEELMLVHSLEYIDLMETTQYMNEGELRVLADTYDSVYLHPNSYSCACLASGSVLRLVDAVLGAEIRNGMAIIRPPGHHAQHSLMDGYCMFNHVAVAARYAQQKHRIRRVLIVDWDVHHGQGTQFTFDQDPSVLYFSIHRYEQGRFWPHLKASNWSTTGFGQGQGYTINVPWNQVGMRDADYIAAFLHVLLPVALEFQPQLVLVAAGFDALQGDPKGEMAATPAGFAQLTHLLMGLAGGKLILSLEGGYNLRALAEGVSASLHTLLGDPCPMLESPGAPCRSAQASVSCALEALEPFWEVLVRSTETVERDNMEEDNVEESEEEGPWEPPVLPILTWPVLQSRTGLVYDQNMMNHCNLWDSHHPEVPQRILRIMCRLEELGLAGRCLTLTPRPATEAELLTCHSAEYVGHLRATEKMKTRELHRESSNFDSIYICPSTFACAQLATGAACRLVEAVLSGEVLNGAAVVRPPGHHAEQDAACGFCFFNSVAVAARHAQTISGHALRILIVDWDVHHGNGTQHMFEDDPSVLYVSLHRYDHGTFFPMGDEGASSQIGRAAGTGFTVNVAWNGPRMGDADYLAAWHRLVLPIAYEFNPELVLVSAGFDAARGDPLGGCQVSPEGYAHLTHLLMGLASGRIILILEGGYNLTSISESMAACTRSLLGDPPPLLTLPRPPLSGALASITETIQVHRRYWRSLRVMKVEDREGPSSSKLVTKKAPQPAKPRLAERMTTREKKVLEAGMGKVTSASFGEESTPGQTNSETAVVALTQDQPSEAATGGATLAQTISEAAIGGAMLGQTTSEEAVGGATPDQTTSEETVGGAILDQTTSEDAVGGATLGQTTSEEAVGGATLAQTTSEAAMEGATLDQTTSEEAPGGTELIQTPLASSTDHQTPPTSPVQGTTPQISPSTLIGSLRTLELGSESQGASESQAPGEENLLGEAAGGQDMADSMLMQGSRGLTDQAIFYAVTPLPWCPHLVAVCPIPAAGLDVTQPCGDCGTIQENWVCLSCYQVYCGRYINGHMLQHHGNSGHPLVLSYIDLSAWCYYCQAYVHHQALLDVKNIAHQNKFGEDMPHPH

[5] = Metabolic stability in S9 fraction of human HACT116 cells assessed as half life by LC-MS/MS analysis; type: ADME, subcellular; details: S9 fraction of HACT116 (HCT116) cells
[6] = Metabolic stability in human HCT116 cells assessed as half life by LC-MS/MS analysis; type: ADME, cell-based, HCT-116
[7] = target: T2, Protein deacetylase HDAC6; assay: Inhibition of HDAC6 in human HCT116 cells assessed as alpha-tubulin hyperacetylation after 24 hrs; type: cell-based, HCT-116
Method in brief: (§1)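 HCT116 cells were exposed to inhibitor for 72 h in the proliferation assay, or for 24 h for the histone H3 and α-tubulin deacetylation read-outs. Medium was replaced with fresh inhibitor every 12 h throughout. EC50 was taken as the mean of two independent determinations.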

[8] = target: T1, Histone deacetylase 1; assay: Inhibition of HDAC1 in human HCT116 cells assessed as inhibition of histone-H3 deacetylation after 24 hrs; type: cell-based, HCT-116; method in brief: as §1
[9] = test system: HCT-116; assay: Antiproliferative activity against human HCT116 cells after 72 hrs; type: functional, cell-based; details: HCT-116, 72 h; method in brief: as §1
[10] = Selectivity ratio of IC50 for Escherichia coli HDAC4 WT (653-1084) to IC50 for HDAC1

T1 sequence (Q13547 whole entry): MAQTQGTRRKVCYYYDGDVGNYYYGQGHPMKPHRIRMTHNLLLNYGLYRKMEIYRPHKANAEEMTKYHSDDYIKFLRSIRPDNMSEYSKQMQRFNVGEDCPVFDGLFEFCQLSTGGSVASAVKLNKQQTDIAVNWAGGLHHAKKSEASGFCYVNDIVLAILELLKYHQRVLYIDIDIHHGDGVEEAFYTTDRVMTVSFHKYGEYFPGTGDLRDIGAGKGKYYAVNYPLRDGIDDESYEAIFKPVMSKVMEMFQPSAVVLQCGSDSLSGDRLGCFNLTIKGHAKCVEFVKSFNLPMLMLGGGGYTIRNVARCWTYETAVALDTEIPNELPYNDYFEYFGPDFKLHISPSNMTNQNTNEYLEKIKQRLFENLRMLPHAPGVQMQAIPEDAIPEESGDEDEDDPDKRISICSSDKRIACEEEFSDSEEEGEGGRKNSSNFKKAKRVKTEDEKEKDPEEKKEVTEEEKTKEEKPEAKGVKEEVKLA

Compound	pIC50 [1]	pIC50 [2]	pIC50 [3]	pIC50 [4]	half-life [5]	half-life [6]	pEC50 [7]	pEC50 [8]	pEC50 [9]	Ratio IC50 [10]
COc1ccccc1-c1ccc(C(=O)C(F)(F)F)s1	< 5.00	< 5.00	5.46	5.20	–	–	–	–	–	–
O=C(c1cc(-c2ccccc2)cs1)C(F)(F)F	< 5.00	5.49	< 5.00	5.72	–	–	–	–	–	–
O=C(c1ccc(-c2ccccn2)s1)C(F)(F)F	< 6.00	6.27	< 6.00	< 6.00	–	–	–	–	–	–
CN(Cc1ccc2nccnc2c1)C(=O)c1ccc(C(=O)C(F)(F)F)s1	–	7.01	7.06	–	0.25 h	–	–	–	–	–
O=C(c1ccc(-c2ccc3c(c2)OCCO3)s1)C(F)(F)F	< 5.00	< 5.00	5.85	7.43	–	–	–	–	–	–
O=C(c1ccc(-c2nc(CS(=O)(=O)c3cccs3)no2)s1)C(F)(F)F	–	7.46	6.00	–	0.867 h	6 h	–	–	–	–
O=C(c1ccc(-c2ccc3nccnc3c2)s1)C(F)(F)F	6.04	6.80	7.27	7.82	0.167 h	–	–	–	–	–
O=C(c1ccc(-c2nc(CS(=O)(=O)Cc3ccc(F)cc3)no2)s1)C(F)(F)F	–	7.22	6.17	–	> 2 h	–	–	–	–	–
CCCS(=O)(=O)Cc1noc(-c2ccc(C(=O)C(F)(F)F)s2)n1	–	7.52	6.28	–	–	–	–	–	–	–
O=C(O)c1cccc(-c2ccc(C(=O)C(F)(F)F)s2)c1	4.89	6.51	7.02	7.15	–	11 h	6.00	< 4.30	< 4.30	–
O=C(c1cnc(-c2ccccc2)s1)C(F)(F)F	5.43	6.89	6.72	6.68	0.25 h	–	–	–	–	25
CS(=O)(=O)Cc1noc(-c2ccc(C(=O)C(F)(F)F)s2)n1	5.57	7.62	6.11	6.64	> 2 h	–	6.19	5.05	4.89	> 100
N#Cc1ccc(-c2ccc(C(=O)C(F)(F)F)s2)cc1	5.57	6.80	7.85	7.39	> 2 h	8 h	–	–	–	–
COc1ccc(-c2ccc(C(=O)C(F)(F)F)s2)cc1	< 6.00	6.96	< 6.00	< 6.00	–	–	–	–	–	–
CC(=O)c1ccc(-c2ccc(C(=O)C(F)(F)F)s2)cc1	< 5.00	7.14	7.92	7.54	> 2 h	–	–	–	–	–
O=C(c1ccc(-c2ccc3[nH]ccc3c2)s1)C(F)(F)F	< 5.00	< 5.00	5.21	< 5.30	–	–	–	–	–	–
O=C(c1ccc(-c2ccccc2)s1)C(F)(F)F	< 4.70	5.55	5.55	6.77	–	–	–	–	–	–
O=C(O)c1ccc(-c2ccc(C(=O)C(F)(F)F)s2)cc1	5.60	7.13	7.22	7.57	–	–	–	–	–	–
COc1cccc(-c2ccc(C(=O)C(F)(F)F)s2)c1	< 5.00	5.42	< 5.30	5.51	–	–	–	–	–	–
